Results: ChEMBL document CHEMBL4364284, “Design, Synthesis, and Efficacy Testing of Nitroethylene- and 7-Nitrobenzoxadiazol-Based Flavodoxin Inhibitors against Helicobacter pylori Drug-Resistant Clinical Strains and in Helicobacter pylori-Infected Mice” (J Med Chem, 2019)
≈ marks a conversion by molar mass, not a printed value. Calls of active or inactive are those of the source. The rule behind the calls is not given here.

Tests used:
[1] = Cytotoxicity against human HeLa cells assessed as reduction in cell viability by XTT assay; assay type: cell-based; conditions: read-out: MCC50
Outline: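 HeLa cells grown in DMEM with 10% FBS, penicillin and streptomycin at 37 °C, 5% CO2; 30 000 cells/well. XTT viability read at 450 and 650 nm. MCC50 (50% lysis) came from viability-versus-concentration curves. Two experiments, each in triplicate.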

[2] = target: T1, Flavodoxin (Helicobacter pylori (strain ATCC 700392 / 26695) (Campylobacter pylori)) (UniProt O25776); assay: Inhibition of flavodoxin in Helicobacter pylori SS1 assessed as reduction in bacterial growth measured after 48 hrs by resazurin staining-based microdilution method
T1 sequence (whole entry): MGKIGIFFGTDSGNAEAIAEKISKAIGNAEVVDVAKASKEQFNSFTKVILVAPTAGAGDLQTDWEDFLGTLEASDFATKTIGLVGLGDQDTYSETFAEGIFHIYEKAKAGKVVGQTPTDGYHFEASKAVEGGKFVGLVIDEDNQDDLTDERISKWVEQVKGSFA
Outline: (§1)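 Broth microdilution in brain heart infusion with 4% FBS. Inoculum diluted to OD600 0.01. Two-fold dilutions from a DMSO stock cover 64–0.031 μg/mL, with DMSO ≤1% v/v. Incubated 48 h at 37 °C under microaerophilic conditions. MIC is the lowest concentration giving complete growth inhibition, read by resazurin colour change and confirmed by spotting on blood agar. Run twice in triplicate.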

[3] = target: T1, Flavodoxin (Helicobacter pylori (strain ATCC 700392 / 26695) (Campylobacter pylori)); assay: Inhibition of flavodoxin in Mnz-resistant Helicobacter pylori NCTC 11637 ATCC 43504 assessed as reduction in bacterial growth measured after 48 hrs by resazurin staining-based microdilution method; conditions: Helicobacter pylori NCTC 11637 = CCUG 17874 = ATCC 43504; outline: as §1
[4] = target: T1, Flavodoxin (Helicobacter pylori (strain ATCC 700392 / 26695) (Campylobacter pylori)); assay: Inhibition of flavodoxin in Helicobacter pylori ATCC 700392 26695 assessed as reduction in bacterial growth measured after 48 hrs by resazurin staining-based microdilution method; conditions: Helicobacter pylori 26695; outline: as §1
[5] = Therapeutic index, ratio of MCC50 for human HeLa cells to MIC for inhibition of flavodoxin in Helicobacter pylori SS1 assessed as reduction in bacterial growth; assay type: toxicity; conditions: HeLa cells versus Helicobacter pylori SS1, read-out: TI
Outline: (§2)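 TI is MCC50/MIC. For MCC50, HeLa cells (30 000/well, DMEM with 10% FBS) were exposed to compound at 25–1000 μM final. Viability by XTT at 450/650 nm; MCC50 is the concentration giving 50% lysis from viability curves. Run twice in triplicate.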

[6] = Therapeutic index, ratio of MCC50 for human HeLa cells to MIC for inhibition of flavodoxin in Mnz-resistant Helicobacter pylori NCTC 11637 ATCC 43504 assessed as reduction in bacterial growth; assay type: toxicity; conditions: read-out: TI; outline: as §2
[7] = Therapeutic index, ratio of MCC50 for human HeLa cells to MIC for inhibition of flavodoxin in Helicobacter pylori ATCC 700392 26695 assessed as reduction in bacterial growth; assay type: toxicity; conditions: HeLa cells versus Helicobacter pylori ATCC 700392 26695, read-out: TI; outline: as §2
[8] = Toxicity in NMRI mouse infected with Helicobacter pylori SS1 assessed as change in body weight at 10 to 20 mg/100g, po administered daily via gavage for 8 days starting from 1 week post-infection; assay type: organism-based; conditions: in vivo
Outline: (§3)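 Female 6-week-old SPF NMRI mice infected orogastrically with Hp SS1 on days 1 and 3. Compound in 5–10% DMSO/olive oil (100 μL) given by daily oral gavage for 8 days from day 8. Body weight and appetite were monitored during treatment; infected controls received vehicle alone.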

[9] = Toxicity in NMRI mouse infected with Helicobacter pylori SS1 assessed as change in appetite at 10 to 20 mg/100g, po administered daily via gavage for 8 days starting from 1 week post-infection; assay type: organism-based; conditions: in vivo; outline: as §3
[10] = Toxicity in NMRI mouse assessed as change in body weight at 10 to 20 mg/100g, po administered daily via gavage for 8 days; assay type: organism-based; conditions: in vivo, 192 h
Helicobacter pylori [11] = assay: Antibacterial activity against Helicobacter pylori SS1 infected in NMRI mouse assessed as reduction in gastric colonization at 10 mg/100g, po administered daily via gavage for 8 days starting from 1 week post-infection and measured 8 days post-last dose; assay type: functional, organism-based
Outline: (§4)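 Female 6-week-old SPF NMRI mice, seven per condition, infected orogastrically on days 1 and 3 with 100 μL Hp SS1 (5 × 10^8 CFU/mL). From day 8, 100 μL compound in 5–10% DMSO/95–90% olive oil by daily oral gavage for 8 days. Infected controls got vehicle. Killed day 24; stomach homogenates plated 5 days at 37 °C microaerophilic; CFU/g tissue versus control. Mann-Whitney U and unpaired t tests, p ≤ 0.05.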

Helicobacter pylori [12] = assay: Antibacterial activity against Helicobacter pylori SS1 infected in NMRI mouse assessed as bacterial eradication at 10 mg/100g, po administered daily via gavage for 8 days starting from 1 week post-infection and measured 8 days post-last dose; assay type: functional, organism-based; outline: as §4
[13] = target: T1, Flavodoxin (Helicobacter pylori (strain ATCC 700392 / 26695) (Campylobacter pylori)); assay: Binding affinity to Helicobacter pylori flavodoxin by thermal upshift assay
[14] = target: T1, Flavodoxin (Helicobacter pylori (strain ATCC 700392 / 26695) (Campylobacter pylori)); assay: Binding affinity to Helicobacter pylori flavodoxin by isothermal titration calorimetric method
Escherichia coli = assay: Effect on growth of Escherichia coli DH5[alpha] after 48 hrs by resazurin-dye based microdilution assay; assay type: organism-based
Staphylococcus aureus = assay: Effect on growth of Staphylococcus aureus ATCC 1228 after 48 hrs by resazurin-dye based microdilution assay; assay type: organism-based
[15] = Therapeutic index, ratio of MCC50 for human HeLa cells to MIC for inhibition of flavodoxin in metronidazole-resistant Helicobacter pylori isolate 1 assessed as reduction in bacterial growth; assay type: toxicity; conditions: read-out: TI; outline: as §2
[16] = Therapeutic index, ratio of MCC50 for human HeLa cells to MIC for inhibition of flavodoxin in metronidazole-resistant Helicobacter pylori isolate 2 assessed as reduction in bacterial growth; assay type: toxicity; conditions: read-out: TI; outline: as §2
[17] = Therapeutic index, ratio of MCC50 for human HeLa cells to MIC for inhibition of flavodoxin in metronidazole-resistant Helicobacter pylori isolate 3 assessed as reduction in bacterial growth; assay type: toxicity; conditions: read-out: TI; outline: as §2
[18] = Therapeutic index, ratio of MCC50 for human HeLa cells to MIC for inhibition of flavodoxin in clarithromycin/metronidazole-resistant Helicobacter pylori isolate 4 assessed as reduction in bacterial growth; assay type: toxicity; conditions: read-out: TI; outline: as §2
[19] = Therapeutic index, ratio of MCC50 for human HeLa cells to MIC for inhibition of flavodoxin in rifampicin-resistant Helicobacter pylori isolate 5 assessed as reduction in bacterial growth; assay type: toxicity; conditions: read-out: TI; outline: as §2
[20] = Therapeutic index, ratio of MCC50 for human HeLa cells to MIC for inhibition of flavodoxin in clarithromycin/metronidazole-resistant Helicobacter pylori isolate 6 assessed as reduction in bacterial growth; assay type: toxicity; conditions: read-out: TI; outline: as §2
[21] = Stability of the compound in DMSO-d6 at pH 1 incubated for 19 hrs under shaking condition by 1H-NMR analysis; assay type: physicochemical; conditions: pH 1, 19 h
[22] = Toxicity in NMRI mouse infected with Helicobacter pylori SS1 assessed as change in appetite at 1 to 20 mg/100g, po administered daily via gavage for 8 days starting from 1 week post-infection; assay type: organism-based; conditions: in vivo
Outline: (§5)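 Compound in 5–10% DMSO/olive oil (100 μL) given by daily oral gavage for 8 days from day 8. Body weight and appetite were monitored during treatment; infected controls received vehicle alone.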

[23] = Toxicity in NMRI mouse infected with Helicobacter pylori SS1 assessed as change in body weight at 1 to 20 mg/100g, po administered daily via gavage for 8 days starting from 1 week post-infection; assay type: organism-based; conditions: in vivo; outline: as §5
[24] = Toxicity in NMRI mouse assessed as change in body weight at 1 to 20 mg/100g, po administered daily via gavage for 8 days; assay type: organism-based; conditions: in vivo, 192 h
Helicobacter pylori [25] = assay: Antibacterial activity against Helicobacter pylori SS1 infected in NMRI mouse assessed as bacterial eradication at 10 mg/100g, po administered daily via gavage for 8 days starting from 1 week post-infection and measured 8 days post-last dose relative to control; assay type: functional
Outline: (§6)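 From day 8, 100 μL compound in 5–10% DMSO/95–90% olive oil by daily oral gavage for 8 days. Infected controls got vehicle. Killed day 24; stomach homogenates plated 5 days at 37 °C microaerophilic; CFU/g tissue versus control. Mann-Whitney U and unpaired t tests, p ≤ 0.05.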

Helicobacter pylori [26] = assay: Antibacterial activity against Helicobacter pylori SS1 infected in NMRI mouse assessed as bacterial eradication at 20 mg/100g, po administered daily via gavage for 8 days starting from 1 week post-infection and measured 8 days post-last dose relative to control; assay type: functional; outline: as §6
Helicobacter pylori [27] = assay: Antibacterial activity against Helicobacter pylori SS1 infected in NMRI mouse assessed as reduction in gastric colonization at 1 to 20 mg/100g, po administered daily via gavage for 8 days starting from 1 week post-infection and measured 8 days post-last dose; assay type: functional, organism-based; outline: as §4
[28] = Toxicity in NMRI mouse infected with Helicobacter pylori SS1 assessed as change in body weight at 0.1 to 1 mg/100g, po administered daily via gavage for 8 days starting from 1 week post-infection; assay type: organism-based; conditions: in vivo
[29] = Toxicity in NMRI mouse infected with Helicobacter pylori SS1 assessed as change in appetite at 0.1 to 1 mg/100g, po administered daily via gavage for 8 days starting from 1 week post-infection; assay type: organism-based; conditions: in vivo
[30] = Toxicity in NMRI mouse assessed as change in body weight at 0.1 to 1 mg/100g, po administered daily via gavage for 8 days; assay type: organism-based; conditions: in vivo, 192 h
Helicobacter pylori [31] = assay: Antibacterial activity against Helicobacter pylori SS1 infected in NMRI mouse assessed as reduction in gastric colonization at 0.1 to 1 mg/100g, po administered daily via gavage for 8 days starting from 1 week post-infection and measured 8 days post-last dose; assay type: functional, organism-based
Outline: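 From day 8, compound given daily by oral gavage for 8 days in 100 μL of 5–10% DMSO/95–90% olive oil. Sacrificed day 24; stomach homogenate CFU/g counted after 5 days microaerophilic culture at 37 °C. Infected vehicle-treated controls; Mann-Whitney U and unpaired t tests, p ≤ 0.05.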

Helicobacter pylori [32] = assay: Antibacterial activity against Helicobacter pylori SS1 infected in NMRI mouse assessed as bacterial eradication at 20 mg/100g, po administered daily via gavage for 8 days starting from 1 week post-infection and measured 8 days post-last dose; assay type: functional, organism-based
Outline: (§7)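 Female 6-week-old SPF NMRI mice, 7 per condition, infected orogastrically on days 1 and 3 with 100 μL Hp SS1 (5 × 10^8 CFU/mL). From day 8, compound given daily by oral gavage for 8 days in 100 μL of 5–10% DMSO/95–90% olive oil. Sacrificed day 24; stomach homogenate CFU/g counted after 5 days microaerophilic culture at 37 °C. Infected vehicle-treated controls; Mann-Whitney U and unpaired t tests, p ≤ 0.05.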

Helicobacter pylori [33] = assay: Antibacterial activity against Helicobacter pylori SS1 infected in NMRI mouse assessed as reduction in gastric colonization at 20 mg/100g, po administered daily via gavage for 8 days starting from 1 week post-infection and measured 8 days post-last dose; assay type: functional, organism-based; outline: as §7

| Compound | CC50 [1] [µM] | MIC [2] [µM] | MIC [3] [µM] | MIC [4] [µM] | selectivity ratio [5] | selectivity ratio [6] | selectivity ratio [7] | Activity [8] | Activity [9] | Activity [10] | Activity [13] | Activity [14] | Activity (Escherichia coli) | Activity (Staphylococcus aureus) | other results |
| --- | --- | --- | --- | --- | --- | --- | --- | --- | --- | --- | --- | --- | --- | --- | --- |
| O/N=C1\Cc2cc(Cl)cc(Cl)c2OC1c1ccc(F)cc1 (stereo not given) | 117 | 12 (≈ 3.91 µg/mL) | 6.1 (≈ 1.99 µg/mL) | 6.1 (≈ 1.99 µg/mL) | 10 | 19 | 19 | Non-Toxic | Non-Toxic | Non-Toxic | Active | Active | Non-Toxic | Non-Toxic | Activity (Helicobacter pylori [11]): Active; Activity (Helicobacter pylori [12]): inactive |
| COc1ccc(C[S+]([O-])c2ccc(N)c3nonc23)cc1 (stereo not given) | > 1000 | 105 (≈ 31.9 µg/mL) | 53 (≈ 16.1 µg/mL) | 26 (≈ 7.89 µg/mL) | > 9.5 | > 19 | > 39 |  |  |  | Active | Active | Non-Toxic | Non-Toxic | selectivity ratio [15]: 9.5; selectivity ratio [16]: 9.5; selectivity ratio [17]: 9.5; selectivity ratio [18]: 9.5; selectivity ratio [19]: 9.5; selectivity ratio [20]: 9.5; Stability [21]: Stable; Activity [22]: Non-Toxic; Activity [23]: Non-Toxic; Activity [24]: Non-Toxic; Activity (Helicobacter pylori [25]): 5%; Activity (Helicobacter pylori [26]): 60%; Activity (Helicobacter pylori [27]): Active |
| O=[N+]([O-])/C=C/c1cc(C(F)(F)F)cc(C(F)(F)F)c1 | 15 | 1.8 (≈ 0.513 µg/mL) | 3.5 (≈ 0.998 µg/mL) | 1.8 (≈ 0.513 µg/mL) | 8.3 | 4.3 | 8.3 |  |  |  | Active | Active | Non-Toxic | Non-Toxic | Activity [28]: Non-Toxic; Activity [29]: Non-Toxic; Activity [30]: Non-Toxic; Activity (Helicobacter pylori [31]): inactive |
| NCCc1cc(C(F)(F)F)cc(C(F)(F)F)c1 | > 500 | > 249 | 31 (≈ 7.97 µg/mL) | 31 (≈ 7.97 µg/mL) |  | > 16 | > 16 | Non-Toxic | Non-Toxic | Non-Toxic | Active | Active | Non-Toxic | Non-Toxic | Activity (Helicobacter pylori [32]): Active; Activity (Helicobacter pylori [33]): Active |
